Compound activity as filed in PubChem.
Sampled rows, rich in hits. Any-hit rate of the full collection: about 2%.
TRAIL sens C8 – caspase-8 TRAIL sensitization; actives 1% (n = 360,000); inhibition (viability loss, TRAIL sensitization), % at 10 µM; NB7+C8 cells + TRAIL, ATPlite viability luminescence;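 active = compounds causing at least 50% loss of cell viability in the single-dose screen, relative to plate controls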
PPC-1+TRAIL kill – PPC-1 cancer cell killing with TRAIL present; cell killing (% activity), % at 4 µM or 5 µM; PPC-1 cells + TRAIL, ATPLite viability luminescence; AID 1443; actives 0.41% (n = 220,000);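 active = cell killing above 50% in the first pass at 4 µM, then a duplicate retest at 5 µM averaging 50% or more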;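 note: plate controls were cells with TRAIL plus DMSO for no effect and medium-only wells lacking cells for full effect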
FLuc inhib CS – inhibits firefly luciferase, flagging false hits in luciferase inhibition screens; P08659; ATPLite firefly luciferase biochemical luminescence, 10 min; inhibition, % at 10 µM; actives 1.5% (n = 200,000);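 active = inhibition above about 50% when tested at 10 µM, limit read from the data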
Target sequence (P08659 whole entry, looked up): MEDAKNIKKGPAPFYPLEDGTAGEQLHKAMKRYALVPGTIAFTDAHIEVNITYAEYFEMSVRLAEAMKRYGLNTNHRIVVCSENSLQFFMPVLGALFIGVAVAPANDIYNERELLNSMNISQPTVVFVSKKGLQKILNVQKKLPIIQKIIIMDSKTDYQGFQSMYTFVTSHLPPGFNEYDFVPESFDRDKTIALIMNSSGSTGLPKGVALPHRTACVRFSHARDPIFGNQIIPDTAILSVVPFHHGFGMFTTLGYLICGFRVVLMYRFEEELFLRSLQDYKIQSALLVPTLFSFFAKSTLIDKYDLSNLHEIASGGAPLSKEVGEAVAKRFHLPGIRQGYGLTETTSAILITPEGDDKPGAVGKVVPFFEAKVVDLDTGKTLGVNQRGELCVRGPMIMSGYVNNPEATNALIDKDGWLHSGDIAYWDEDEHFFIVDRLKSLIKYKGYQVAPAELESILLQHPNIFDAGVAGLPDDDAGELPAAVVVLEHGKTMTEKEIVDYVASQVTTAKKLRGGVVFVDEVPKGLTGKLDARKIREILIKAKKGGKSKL
FLuc stim CS – firefly luciferase counter-screen for stimulation assays; P08659; ATPlite luciferase biochemical, luminescence, 10 min; 0 = ATP-free wells, 1 = DMSO control; activation factor at 10 µM; 200,000 tested, under 10 active; AID 1027;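 active = luciferase activation factor, scaled between plate controls, of at least 2 with compound at 10 µM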
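Assay system – cell-free luciferase reagent · Medium – PBS-based ATP solution · Dosing – test compounds dosed from 2 mM stocks in 100% DMSO · Timing – 10 min, room temperature · Technique – light output (luminescence) · Measure – luminescence gain marking luciferase activators · Controls – No-ATP low control, compound-free enzyme-plus-ATP high control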
HSP90 refold inh – inhibitors of HSP90 luciferase refolding in rabbit reticulocyte lysate. luciferase refolding luminescence, 3 h. inhibition, % at 5.6 µM. actives 0.91% (n = 290,000). AID 1789;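 active = inhibition above the screen-wide mean plus 3 SD, computed separately per campaign, cut at about 16% in these data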;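 note: 0% = DMSO wells and 100% = 60 µM geldanamycin wells; inhibitors lower the luminescence because luciferase stays unfolded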
* = called active by the depositor; . = no result shown.

SMILES	TRAIL sens C8	PPC-1+TRAIL kill	FLuc inhib CS	FLuc stim CS	HSP90 refold inh
O=C1c2ccccc2C(=O)c2c1oc(C(F)(F)F)c2C(=O)c1ccccc1	96*	20	3	1	-1
CCCCCCCCCCCCCCC(O)C[N+](C)(CCO)CCO (stereo not drawn)	88*	.	.	.	.
CCN1CCN(CCNC(=O)c2ccc3c(c2)N(Cc2ccc(F)cc2)C(=O)/C(=C/c2ccccc2)S3)CC1	57*	27	-5	1.1	0
CCN1CCN(c2cc(C)c3cc(NC(=S)N4CC(C)CC(C)C4)ccc3n2)CC1 (stereo not drawn)	14	6	-9	1.1	6
CCOC(=O)C1CCCN(C(=O)c2cc(F)ccc2C)CC1 (stereo not drawn)	-23	.	.	.	.
NC(=O)N/N=C/c1sc(N2CCCCC2)nc1-c1cccs1	15	.	.	.	.
Cc1ccc(NC(=O)c2noc3c2CCCCC3)cc1	18	22	32	0.7	14
CSc1ccc(C(=O)/C=C/c2ccc(N)cc2)cc1	55*	44	90*	0.1	2
COc1ccc(S(=O)(=O)NCC(=O)N(CC(=O)NCC2CCCO2)Cc2ccc(F)cc2)cc1 (stereo not drawn)	19	.	.	.	-2
COc1ccc(N(Cc2cc3ccc(C)cc3[nH]c2=O)C(=O)c2ccco2)cc1	-9	-8	-6	1.1	-4
COc1ccc(C(=O)Nc2ccc(NS(=O)(=O)c3ccccc3)cc2)cc1OC	-28	7	.	.	1
N/C(=N\N=C\c1ccc(O)cc1)c1nonc1N	18	6	51*	0.5	0
CC(=O)Nc1cccc(C(=O)Nc2cccnc2)c1	9	15	0	1	2
O=C(C[C@H]1CC[C@H]2[C@@H](COC[C@@H](O)CN2S(=O)(=O)c2ccccc2)O1)N[C@@H]1CCN(Cc2ccccc2)C1	3	.	.	.	.
CC1(C)Cc2c(sc(NC(=O)c3ccc(Br)o3)c2C#N)CO1	37	50	64*	0.4	1
Cc1cccn2cc(-c3ccc(Cl)cc3)nc12	35	42	63*	0.4	10
CN(C)c1ccc(C(=O)C=Cc2ccc([N+](=O)[O-])cc2)cc1	-5	.	.	.	.
CC(C)Oc1ccc(C(=O)NC2=NCCS2)cc1	59*	34	75*	0.3	8
Cc1ccc(C2=NN(C(=O)CCl)C(c3ccco3)C2)o1 (stereo not drawn)	92*	.	.	.	-2
C=CCc1c(C)nc(-c2ccccc2)nc1N/N=C/c1ccccc1	1	14	10	0.9	1
OC[C@@H]1CN(Cc2ccco2)C[C@H](n2cnc3c(NCc4ccncc4)ncnc32)O1	-1	.	.	.	.
O=C(NCCOc1ccccc1)c1cccc2c1C(=O)c1ccc(Cl)cc1S2(=O)=O	55*	.	.	.	.
COc1cccc(S(=O)(=O)Nc2ccc3c(c2)C(=O)N(C)C[C@H](OC)[C@H](C)CN[C@@H](C)CO3)c1	-9	.	.	.	.
CC(=O)c1ccc(NC(=O)Nc2cccnc2)cc1	52*	.	.	.	-4
Cc1ccc(CS(=O)(=O)c2ncc(Cl)c(C(=O)Nc3ccc(OC(F)F)cc3)n2)cc1	88*	.	.	.	-1
SMILES	TRAIL sens C8	PPC-1+TRAIL kill	FLuc inhib CS	FLuc stim CS	HSP90 refold inh
Cc1ccc(C)c(C(=O)CSc2nnnn2C(C)C)c1	7	6	-3	1	0
COc1cc2c(cc1OC)C(c1cc(Br)ccc1F)N(C(=O)CCl)CC2 (stereo not drawn)	95*	.	.	.	9
COc1ccccc1C=NNC(=O)NN=Cc1ccccc1OC	65*	.	.	.	.
CCC(C)(C(=O)NC1CCCC1)N(Cc1cccs1)C(=O)c1ccc2c(c1)OCO2 (stereo not drawn)	-8	23	0	1	0
COc1cccc(Cn2c(NCc3cccnc3)nc3c2c(=O)n(C)c(=O)n3C)c1	82*	39	4	1	-1
C(=N\Nc1nc2ccccc2[nH]1)/C1CCCCC1	9	20	74*	0.3	14
O=C(Nc1cccc(-c2ccc(N3CCOCC3)nn2)c1)c1ccc(Cl)cc1	19	.	.	.	.
O=C(/C=C/c1cccc(F)c1)N1CCc2ccccc21	64*	43	62*	0.4	0
O=C(Nc1ccc(N2CCCCC2)c(Cl)c1)c1ncn[nH]1	34	22	57*	0.4	1
O=C(O)c1cccc(N/N=C/c2cn(-c3ccccc3)nc2-c2cccs2)c1	21	4	54*	0.5	3
CCOC(=O)CNC(=O)CSc1nnc(NC(=O)c2ccc3c(c2)OCO3)s1	83*	.	.	.	4
C[C@H]1CN([C@@H](C)CO)C(=O)c2cc(Br)cnc2O[C@@H]1CN(C)S(C)(=O)=O	-16	.	.	.	.
O=C(Nc1nc2ccccc2[nH]1)c1cc(F)cc(F)c1	41	.	.	.	7
O=C(c1ccccc1F)N1CCN(c2ccc([N+](=O)[O-])c(N3CCOCC3)c2)CC1	-5	1	90*	0.1	6
Cc1ccc(C(=O)/C=C/c2ccc3c(c2)OCO3)o1	-10	9	80*	0.2	-1
O=C(Nc1ccc(S(=O)(=O)N2CCCC2)cc1)C1CC(=O)N(c2ccc(F)cc2)C1 (stereo not drawn)	25	.	.	.	1
Cc1ccnc(NC(=O)/C=C/c2ccccc2[N+](=O)[O-])c1	.	34	73*	0.3	2
O=C(/C=C/c1c(Cl)cccc1Cl)NCCCn1ccnc1	-2	.	.	.	.
Cc1cc(NC(=O)c2cnc3ccccn3c2=O)no1	.	.	.	.	-2
CCc1nnc(NC(=O)c2sc3nc4c(cc3c2N)CCCCC4)s1	36	49	68*	0.3	2
COC(=O)c1nc(NC(=S)NC(=O)c2cccs2)sc1C	50*	.	.	.	-6
O=C(N/N=C/c1ccc(N2CCOCC2)cc1)c1cccs1	34	18	52*	0.5	5
CCCCCCCCCC[n+]1cccc2c3ccccc3ccc21	44	36	-5	1.1	2
O=C(NC1CC1)c1cccc2c1C(=O)c1ccc(N3CCC(Cc4ccccc4)CC3)cc1S2(=O)=O	23	.	.	.	.
CCc1nnc(NC(=O)CSc2nnc(Cc3cc(=O)[nH]c(=O)[nH]3)n2-c2cccc(OC)c2)s1	-1	16	-5	1.1	2
SMILES	TRAIL sens C8	PPC-1+TRAIL kill	FLuc inhib CS	FLuc stim CS	HSP90 refold inh
O=c1/c(=C\c2cccnc2)sc2nc3ccccc3n12	-3	26	58*	0.4	-1
CCCCNC(=O)Nc1nc2ccc(CC)cc2s1	13	-40	3	1	-1
CC1C(=O)Nc2ccccc2N1C(=O)c1ccc(F)cc1 (stereo not drawn)	-28	.	.	.	6
Cc1ccc(-c2cnn(-c3ccccc3)c2N)cc1	79*	.	.	.	14
O=c1c2ccccc2nc2ccc(NCc3cccs3)nn12	13	.	59*	0.4	0
CC(=O)Nc1ccc(NC(=O)CSc2nnc(NC(=O)c3cccc(F)c3)s2)cc1	53*	.	.	.	0
COc1ccccc1C(=O)Nc1ccc(N2CCCCC2)cc1	58*	36	71*	0.3	7
CC(/C=N/NC(=O)c1n[nH]c2c1CCC2)=C\c1ccccc1	47*	20	53*	0.5	1
